Sampled rows, rich in hits. Any-hit rate of the full collection: about 2.2%.
Dyrk1A ADPGlo: rat Dyrk1A kinase inhibitors, primary screen, biochemical, single point, plate reader | Dual specificity tyrosine-phosphorylation-regulated kinase 1A (Rattus norvegicus), Q63470 | ADP-Glo luminescence, NFATc1 peptide | inhibition, % at 12.5 µM | 310,000 tested, 0.43% active; in the data active = inhibition above about 50%;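 note: plate controls were vehicle with enzyme for no effect and no enzyme for full effect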
dFosB act-1: activators of delta FosB homodimer, primary screen, biochemical, fluorescence polarization, TAMRA-CDK5 oligo, single point | purified delta FosB; percent of positive-control signal above neutral wells | activation, % at 25 µM | 340,000 tested, 0.99% active;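 active = mean activation above about 17%, with every replicate also reaching it, limit read from the data, passing the limit was not always enough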
CDK5 p35 inh: inhibitors of human CDK5/p35 kinase, primary screen, biochemical, single concentration | Recombinant CDK5/p35, ADP-Glo luminescence, 60 min | inhibition, % at 10 µM | 330,000 tested, 0.01% active | AID 488839, 2010;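 active = highest replicate inhibition of at least 50% and at least 75% of replicates reaching 50%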;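 note: plate controls were DMSO neutral control for no effect and GW8510 at 10 µM for full effect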
Target sequence (Q00535 whole entry, looked up): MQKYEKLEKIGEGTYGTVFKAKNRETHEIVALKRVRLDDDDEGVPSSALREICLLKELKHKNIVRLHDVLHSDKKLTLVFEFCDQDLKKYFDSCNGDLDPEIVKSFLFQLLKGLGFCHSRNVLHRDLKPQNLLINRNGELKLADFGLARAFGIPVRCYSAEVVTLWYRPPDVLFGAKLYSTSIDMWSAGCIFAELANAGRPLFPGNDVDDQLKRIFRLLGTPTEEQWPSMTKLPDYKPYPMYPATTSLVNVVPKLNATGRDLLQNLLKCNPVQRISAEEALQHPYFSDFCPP
Target sequence (Q15078 whole entry, looked up): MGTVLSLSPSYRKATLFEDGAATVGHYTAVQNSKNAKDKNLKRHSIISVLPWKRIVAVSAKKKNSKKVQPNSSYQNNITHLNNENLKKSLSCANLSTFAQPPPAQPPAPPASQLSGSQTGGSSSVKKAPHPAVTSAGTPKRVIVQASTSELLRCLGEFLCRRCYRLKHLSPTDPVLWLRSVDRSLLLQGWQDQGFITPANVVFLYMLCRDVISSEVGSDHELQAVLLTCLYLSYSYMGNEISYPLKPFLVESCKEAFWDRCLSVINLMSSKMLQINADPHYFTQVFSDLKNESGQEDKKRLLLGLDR
CAL PDZ FP-1: untagged CAL PDZ binding inhibitors, primary screen, biochemical, fluorescence polarization, HTS; inhibition, % at 24.9 µM; Golgi-associated PDZ and coiled-coil motif-containing protein (Homo sapiens), Q9HD26; 300,000 tested, 0.92% active; purified CAL PDZ, TMR-peptide fluorescence polarization, 1 h;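 active = mean inhibition of at least 30% with at least half of replicates also reaching 30%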;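 note: 0% = DMSO neutral control and 100% = excess unlabeled competitor peptide PRC23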
Rtt109 HAT inh: inhibitors of C. albicans Rtt109/Vps75 HAT, primary screen, biochemical, ThioGlo CoA-SH fluorescence, plate reader; purified Rtt109/Vps75, 4 h; inhibition, % at 34.9 µM; 330,000 tested, 0.16% active;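 active = inhibition of at least 50% in every replicate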
CAL PDZ FP-2: CAL PDZ peptide-binding inhibitors, primary screen, biochemical, fluorescence polarization, Cer-tagged CAL PDZ, HTS. Golgi-associated PDZ and coiled-coil motif-containing protein (Homo sapiens), Q9HD26. purified CAL PDZ, TMR-peptide fluorescence polarization, 1 h. inhibition, % at 20 µM. 330,000 tested, 0.02% active. AID 504414, 2011;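 active = highest replicate inhibition of at least 40%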;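 note: plate controls were DMSO neutral control wells for no effect and unlabeled competitor peptide control wells for full effect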
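Material – purified CerCALP PDZ construct · Detection – FP readout, S and P plane fluorescence · Measure – percent inhibition from loss of millipolarization · Controls – unlabelled peptide for full inhibition, DMSO wells as neutral · Probe or stimulus – TMR-labelled reporter peptide T*-PRC34 bound in PDZ groove · Times – 1 h at RT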
dFosB act-2: activators of mouse delta FosB DNA binding, confirmation, biochemical, fluorescence polarization, TAMRA-CDK5 oligo, cherry-picked samples. 2,400 tested, under 10 active. activation, % at 24.9 µM. shares compounds with dFosB act-1. purified delta FosB; normalised: neutral wells 0, positive control 100;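 active = highest replicate activation at or above 34% and every replicate reaching that threshold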;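 note: higher polarization means more probe DNA bound by delta FosB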
Numbers without * were called inactive; . = not tested or not shown.

SMILES | Dyrk1A ADPGlo | dFosB act-1 | CDK5 p35 inh | CAL PDZ FP-1 | Rtt109 HAT inh | CAL PDZ FP-2 | dFosB act-2
Cc1cccc(C)c1NC(=O)C1(N(Cc2ccco2)C(=O)CC2NC(=O)NC2=O)CCCC1 (stereo not given) | -1.8 | -1.2 | 0.5 | -2.6 | 9.4 | 0.5 | .
Nc1c(Cl)cc(C2=NCCn3c2c2ccc(C(F)(F)F)cc2[n+]3[O-])cc1Cl | -3.6 | -3.9 | 0.5 | 0.7 | -9.1 | -38.0 | .
COc1ccc(C(CC(=O)Nc2ccccn2)N2Cc3ccccc3C2=O)cc1OC (stereo not given) | -2.6 | -0.7 | -1.6 | -12.2 | -3.6 | -0.5 | .
CCOc1nc(NCc2ccco2)nc(Nc2ccc(OC)cc2)n1 | 5.4 | 0.1 | -0.2 | -0.5 | 7.3 | -1.8 | .
O=C(Cc1ccc(Cl)cc1)NNC1CC(=O)N(c2ccc3ccccc3c2)C1=O (stereo not given) | 4.8 | 31.9* | 0.0 | -2.7 | 5.2 | -0.3 | 2.6
COc1ccc(CNC(=O)c2coc(=O)c3ccccc23)cc1 | 2.5 | -1.3 | 1.0 | -2.7 | 2.5 | -2.7 | .
O=C(COC(=O)c1cc(=O)[nH]c2ccccc12)Nc1nc(-c2ccccc2)cs1 | 11.5 | 55.4* | -2.3 | 1.3 | -3.8 | -1.0 | 4.1
CC(=O)c1ccc(OCC(=O)Nc2ccccc2C(=O)NC2CC2)cc1 | -1.0 | 30.3* | 1.1 | -3.3 | -7.7 | -3.0 | 0.2
O=C(COC(=O)c1cccnc1Nc1cccc(C(F)(F)F)c1)NCc1ccc2c(c1)OCO2 | -6.7 | 19.1* | 0.0 | -7.6 | 2.2 | -2.6 | 3.1
COC(=O)c1cc(OC)c(OC)cc1NC(=O)CN1C(=O)c2ccccc2C1=O | -3.7 | 1.7 | -1.3 | -2.5 | 9.3 | -1.3 | .
Cc1ccc(-n2c(SCC(=O)Nc3cc(C)on3)nc3c([nH]c4ccccc43)c2=O)cc1 | -0.9 | 25.6* | 0.0 | -2.8 | 2.5 | 0.2 | 3.3
CN(CC(=O)Nc1ccc(Cl)c(C(F)(F)F)c1)C(=O)c1cc(-c2ccncc2)nc2ccccc12 | 14.0 | 65.7* | -0.9 | 7.3 | -11.2 | -1.9 | 0.4
CCc1ccc(NC(=O)C2CCCN(S(=O)(=O)c3ccc4[nH]c(=O)ccc4c3)C2)cc1 (stereo not given) | -3.3 | 29.3* | -0.4 | 0.7 | -0.4 | -2.0 | -0.9
CC(SC(C)C(=O)NN=Cc1cccc(F)c1)C(=O)NN=Cc1cccc(F)c1 (stereo not given) | -3.0 | 28.0* | 2.5 | . | -12.4 | -1.0 | 0.6
CC(C(=O)N1CCN(Cc2ccccc2)CC1)c1ccc([N+](=O)[O-])cc1 (stereo not given) | -4.1 | -4.3 | 0.7 | -3.8 | -4.3 | -0.8 | .
NC(N)=NS(=O)(=O)c1ccc(NC(=S)NC(=O)c2sc3ccccc3c2Cl)cc1 | 22.3 | 29.3* | -0.2 | -2.0 | 11.3 | -3.8 | 5.4
O=[N+]([O-])c1ccc2[nH]nc(-c3ccccc3)c2c1 | 40.8 | -5.1 | -0.2 | -0.6 | 4.8 | -3.2 | .
Cc1c(NC(=O)Nc2ccc(Cl)cc2)c(=O)n(-c2ccccc2)n1C | -5.6 | 6.1 | 0.1 | -3.4 | -2.5 | -2.2 | .
O=C(Nc1ccccc1)C1CC2CCC1C2 (stereo not given) | 7.9 | -0.8 | 0.1 | . | -1.3 | 0.0 | .
Cc1ccc(NC2CCCN(C(=O)c3cccc4nccnc34)C2)cc1C (stereo not given) | -5.2 | -0.5 | 1.5 | 0.8 | -0.6 | 0.0 | .
O=C(OCc1ccccc1)N(CCF)c1cn(Cc2ccccc2)c(=O)n(Cc2ccccc2)c1=O | 4.0 | -3.0 | -0.6 | -2.0 | -4.7 | 0.2 | .
O=C(CSc1nc(C2CC2)nc2ccccc12)Nc1ccccc1 | 1.4 | 35.8* | 1.1 | -11.4 | 7.3 | -1.0 | -1.5
COc1ccc(NC(=O)CN(C)C(=O)c2ccc(C)c(S(=O)(=O)N3CCCCC3)c2)cc1 | -2.2 | -5.8 | 0.2 | -3.3 | 5.2 | -1.2 | .
O=C(CCN1C(=O)/C(=C/c2ccccc2)SC1=S)Nc1ccccn1 | -2.8 | 0.4 | -1.2 | -3.9 | -1.9 | -2.2 | .
O=C(Nc1cccnc1Cl)c1cc(-c2ccc(Cl)cc2)on1 | -2.3 | -2.5 | 0.7 | -0.9 | -4.0 | -1.3 | .
SMILES | Dyrk1A ADPGlo | dFosB act-1 | CDK5 p35 inh | CAL PDZ FP-1 | Rtt109 HAT inh | CAL PDZ FP-2 | dFosB act-2
COc1ccccc1NC(=O)Cn1nnc(C(=O)Nc2ccccc2)c1N | 4.8 | 33.3* | -1.1 | -5.7 | -6.6 | -2.7 | 6.4
O=c1[nH]c(SCc2ccc(F)cc2)nc2c1cnn2-c1ccc(F)cc1 | -5.4 | 35.0* | 0.2 | . | -2.2 | 0.6 | 2.3
CSc1nc2sc(-c3ccccc3)cc2c(=O)n1N | -4.8 | 65.3* | 0.4 | -0.2 | -8.9 | -0.7 | 4.2
CCN(CC)S(=O)(=O)c1ccc(Cl)c(NC(=O)c2ccccc2C)c1 | -1.6 | -13.8 | -0.3 | -6.5 | -2.7 | 0.3 | .
NC(=O)c1nsc(C(=O)N(c2ccccc2)C(C(=O)NCc2ccc(F)cc2)c2ccc(O)cc2)c1N (stereo not given) | 2.5 | 44.1* | 0.4 | 1.3 | -16.5 | -0.7 | 2.5
COc1ccc2[nH]c3c(=O)n(CCCC(=O)NC4CCC(C)CC4)c(=S)[nH]c3c2c1 (stereo not given) | 0.2 | 53.2* | 1.1 | -2.1 | -5.7 | -0.8 | -5.5
NC(=O)c1nsc(C(=O)N(c2ccccc2)C(C(=O)NC2CCCCC2)c2ccc(O)cc2)c1N (stereo not given) | 16.7 | 19.2* | 0.3 | -4.0 | 0.3 | 0.1 | 4.4
Cn1c(=O)c2c(SCC(=O)Nc3ccccc3F)nc(C3CC3)nc2n(C)c1=O | -1.7 | 23.7* | 0.6 | 1.3 | -8.8 | 7.5 | 0.5
O=C(CCc1ccccc1)Nc1nc2n(n1)C(c1ccccc1)CC(=O)N2 (stereo not given) | -4.7 | 27.0* | 0.7 | -6.4 | 16.1 | -0.1 | -0.7

Source: PubChem
